Experimental data reported in ChEMBL document CHEMBL1136055, “3-Heteroaryl-2-pyridones: benzodiazepine site ligands with functional delectivity for alpha 2/alpha 3-subtypes of human GABA(A) receptor-ion channels” (J Med Chem, 2002).

Legend:
[1] = biological target: T1, GABA-A receptor; alpha-5/beta-3/gamma-2 (Homo sapiens, UniProt P18507+P28472+P31644); test: Displacement of [3H]Ro-151788 from human GABA-A receptor alpha-5-beta-3-gamma-2 subunits expressed in L(tk-) cells; type: cell-based
T1 sequence (P18507 whole entry): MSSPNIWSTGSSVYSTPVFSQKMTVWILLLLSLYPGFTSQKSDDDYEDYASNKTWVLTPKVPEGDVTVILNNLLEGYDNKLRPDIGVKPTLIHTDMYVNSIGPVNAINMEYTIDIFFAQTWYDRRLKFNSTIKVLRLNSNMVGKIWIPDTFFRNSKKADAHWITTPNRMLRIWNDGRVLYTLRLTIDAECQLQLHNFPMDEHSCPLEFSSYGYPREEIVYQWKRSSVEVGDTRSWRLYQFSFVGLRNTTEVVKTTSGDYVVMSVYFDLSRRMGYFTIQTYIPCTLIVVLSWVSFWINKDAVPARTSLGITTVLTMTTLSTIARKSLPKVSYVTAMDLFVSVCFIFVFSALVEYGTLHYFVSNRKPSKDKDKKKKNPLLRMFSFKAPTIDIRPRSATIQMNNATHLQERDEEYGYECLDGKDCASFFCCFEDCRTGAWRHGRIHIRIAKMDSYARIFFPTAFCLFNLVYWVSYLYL
T1 sequence (P28472 whole entry): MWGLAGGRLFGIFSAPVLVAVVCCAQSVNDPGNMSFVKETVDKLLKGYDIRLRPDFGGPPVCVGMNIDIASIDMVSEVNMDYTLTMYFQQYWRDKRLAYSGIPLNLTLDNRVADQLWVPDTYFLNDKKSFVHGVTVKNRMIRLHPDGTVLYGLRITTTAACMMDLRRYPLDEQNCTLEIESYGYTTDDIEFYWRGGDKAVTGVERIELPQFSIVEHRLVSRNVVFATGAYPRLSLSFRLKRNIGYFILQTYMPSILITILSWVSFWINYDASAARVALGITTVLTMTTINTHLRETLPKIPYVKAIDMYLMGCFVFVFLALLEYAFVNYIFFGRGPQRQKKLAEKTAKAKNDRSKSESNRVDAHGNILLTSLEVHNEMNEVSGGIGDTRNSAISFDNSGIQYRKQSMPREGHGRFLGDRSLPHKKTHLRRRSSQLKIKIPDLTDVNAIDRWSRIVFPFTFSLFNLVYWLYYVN
T1 sequence (P31644 whole entry): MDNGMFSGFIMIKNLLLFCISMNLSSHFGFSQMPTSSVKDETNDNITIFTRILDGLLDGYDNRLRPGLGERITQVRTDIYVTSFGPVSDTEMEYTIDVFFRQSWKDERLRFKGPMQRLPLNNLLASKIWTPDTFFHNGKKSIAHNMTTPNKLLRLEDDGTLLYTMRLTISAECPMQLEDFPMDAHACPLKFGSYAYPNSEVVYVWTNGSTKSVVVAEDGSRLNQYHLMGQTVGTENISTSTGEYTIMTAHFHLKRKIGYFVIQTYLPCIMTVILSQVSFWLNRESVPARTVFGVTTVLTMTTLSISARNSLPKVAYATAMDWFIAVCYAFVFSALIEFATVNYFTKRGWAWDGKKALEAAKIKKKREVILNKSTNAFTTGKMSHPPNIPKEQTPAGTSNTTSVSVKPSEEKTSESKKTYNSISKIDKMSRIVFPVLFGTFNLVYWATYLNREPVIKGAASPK
Method in brief: (§1)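 Competition binding against [3H]Ro15-1788 on cloned human α1/α2/α3/α5 β3γ2S receptors stably expressed in L(tk-) cells. Six to eight test concentrations spaced in half-log steps. Ki given as mean (SEM), n = 3-5, reported to two significant figures.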

[2] = Oral bioavailability at a dose of 2.0 mg/kg; type: ADME, organism-based; conditions: eutheria, in vivo
[3] = Vdss at a dose of 2.0 mg/kg; type: ADME, organism-based; design: dose 2 mg/kg; conditions: in vivo, read-out: Vdss
[4] = Maximum concentration at a dose of 2.0 mg/kg; type: ADME, organism-based; design: dose 2 mg/kg; conditions: in vivo
[5] = biological target: GABA-A receptor; alpha-3/beta-3/gamma-2 (Homo sapiens) (UniProt P18507+P28472+P34903); test: Modulatory effect on coapplication with GABA at human Gamma-aminobutyric acid A receptor alpha-3-beta-3-gamma-2 in Xenopus oocytes.; type: cell-based; conditions: Oocyte
Method in brief: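 Two-electrode voltage clamp of Xenopus oocytes transiently expressing human α1, α2 or α3 β3γ2S receptors. Test compound is co-applied with GABA at its EC20 (GABA range 4-30 µM). Result is the % change in GABA current, mean (SEM), n = 3-7, at the stated test compound concentration (µM).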

[6] = half life at a dose of 2.0 mg/kg; type: ADME, organism-based; design: dose 2 mg/kg; conditions: in vivo
[7] = Clp at a dose of 2.0 mg/kg; type: ADME, organism-based; design: dose 2 mg/kg; conditions: in vivo
[8] = Partition coefficient (logD); type: physicochemical; conditions: octanol/water
[9] = Maximum time at a dose of 2.0 mg/kg; type: ADME, organism-based; design: dose 2 mg/kg; conditions: in vivo
[10] = Maximum concentration at a dose of 1.5 mg/kg; type: ADME, organism-based; design: dose 1.5 mg/kg; conditions: in vivo
[11] = Maximum time at a dose of 1.5 mg/kg; type: ADME, organism-based; design: dose 1.5 mg/kg; conditions: in vivo
[12] = Oral bioavailability at a dose of 1.5 mg/kg; type: ADME, organism-based; conditions: eutheria, in vivo
[13] = Log D was evaluated; type: physicochemical; conditions: octanol/water
[14] = biological target: T1, GABA-A receptor; alpha-5/beta-3/gamma-2; test: Inhibition of [3H]Ro-151788 binding to human GABA A receptor (alpha-5-beta-3-gamma-2) stably expressed in L(tk-) cells.; type: cell-based; method in brief: as §1
[15] = Vdss at a dose of 1.5 mg/kg; type: ADME, organism-based; design: dose 1.5 mg/kg; conditions: in vivo, read-out: Vdss
[16] = Clp at a dose of 1.5 mg/kg; type: ADME, organism-based; design: dose 1.5 mg/kg; conditions: in vivo
[17] = Half life at a dose of 1.5 mg/kg; type: ADME, organism-based; design: dose 1.5 mg/kg; conditions: in vivo

Ki [1] [nM] | bioavailability [2] [%] | Vd [3] [L/kg] | Cmax [4] [ng/mL] | percent modulation of GABA EC20 response [5] [%] | half-life [6] [min] | Clp [7] [mL/min/kg] | logD [8] | Tmax [9] [min] | Cmax [10] [ng/mL] | Tmax [11] [min] | bioavailability [12] [%] | logD [13] | Ki [14] [nM] | Vd [15] [L/kg] | Clp [16] [mL/min/kg] | half-life [17] [min] | Compound
320 | 25 | 3.3 | 83 | 43 | 102 | 44 | 3.6 | 18 | – | – | – | – | – | – | – | – | COc1ccc(-c2cc(-c3nc(C)cs3)c(=O)n(C)c2-c2ccncc2)cc1
– | – | – | – | 34 | – | – | – | – | 170 | 30 | 65 | 2.7 | 330 | 2.5 | 35 | 66 | COc1ccc(-c2cc(-c3nc(C)cs3)c(=O)n(C)c2-c2ccnnc2)cc1
